Results published in ChEMBL document CHEMBL5532690, “Antitubercular activity of 2-mercaptobenzothiazole derivatives targeting Mycobacterium tuberculosis type II NADH dehydrogenase” (RSC Med Chem, 2024).
Converted amounts (≈) assume the structure as drawn. The source made the active and inactive calls. The calls are words filed in the database; no cut-off is given here.

Experiments:
[1] = tested on: Mycobacterium tuberculosis; assay: Antitubercular activity against isoniazid and rifampicin resistant Mycobacterium tuberculosis mc2 8259 measured after 10 days by liquid broth microdilution assay; type: functional; conditions: mc2 8259, 240 h, time 10 day
In short: (§1)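 Broth microdilution in 7H9 with glycerol, ADS and 0.05% tyloxapol, supplemented with L-methionine, L-leucine (50 mg L−1 each), L-arginine (200 mg L−1) and D-pantothenate (24 mg L−1). Inoculum was diluted to OD600 0.005 (1.0 × 10^6 CFU ml−1) and added to two-fold serial dilutions. After 10 days at 37 °C, MIC was the lowest concentration without visible turbidity.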

[2] = tested on: Mycobacterium tuberculosis; assay: Antitubercular activity against isoniazid-resistant Mycobacterium tuberculosis mc2 8243 measured after 10 days by liquid broth microdilution assay; type: functional; conditions: mc2 8243, 240 h, time 10 day; in short: as §1
[3] = tested on: Mycobacterium tuberculosis; assay: Antitubercular activity against rifampicin-resistant Mycobacterium tuberculosis mc2 8247 measured after 10 days by liquid broth microdilution assay; type: functional; conditions: mc2 8247, 240 h, time 10 day; in short: as §1
[4] = tested on: Mycobacterium tuberculosis; assay: Inhibition of NDH-2 in Mycobacterium tuberculosis transformed with pMV762-Peredox-mCherry assessed as change in NADH/NAD+ ratio at 59.16 ug/ml incubated for 24 hrs by fluorimetric assay; conditions: dose 59.16 µg/ml
[5] = tested on: Mycobacterium tuberculosis; assay: Inhibition of NDH-2 in Mycobacterium tuberculosis transformed with pMV762-Peredox-mCherry incubated for 24 hrs by fluorimetric assay
In short: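 Peredox-mCherry reporter Mtb was grown in supplemented 7H9 to OD600 0.4–0.6 and inoculated onto compounds, then held at 37 °C for 24 h. Fluorescence was read at ex 400/em 510 nm and ex 587/em 615 nm. The green/red ratio was taken as NADH/NAD+. Triplicates; one-way ANOVA with Dunnett's test.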

[6] = tested on: Mycobacterium tuberculosis; assay: Inhibition of NDH-2 in Mycobacterium tuberculosis transformed with pMV762-Peredox-mCherry assessed as change in NADH/NAD+ ratio at 2.5 ug/ml incubated for 24 hrs by fluorimetric assay; conditions: dose 2.5 µg/ml

SMILES | MIC90 [1] | MIC90 [2] | MIC90 [3] | inhibition [4] | inhibition [5] | inhibition [6]
O=C(CSc1nc2c(Br)cc(F)cc2s1)NC1CCCCC1 | 8 µg/mL (≈ 19.8 µM) | 8 µg/mL (≈ 19.8 µM) | 4 µg/mL (≈ 9.92 µM) | – | – | –
C=C(C)[C@H]1Cc2c(ccc3c2O[C@@H]2COc4cc(OC)c(OC)cc4[C@@H]2C3=O)O1 [ROTENONE] | – | – | – | Active | – | –
CO[C@H]1/C=C/O[C@@]2(C)Oc3c(C)c(O)c4c(O)c(c(/C=N/N5CCN(C)CC5)c(O)c4c3C2=O)NC(=O)/C(C)=C\C=C\[C@H](C)[C@H](O)[C@@H](C)[C@@H](O)[C@@H](C)[C@H](OC(C)=O)[C@@H]1C [RIFAMPIN] | > 128 µg/mL | 0.12 µg/mL (≈ 0.146 µM) | > 128 µg/mL | – | – | –
Cc1cc(C)c2nc(SCC(=O)NC3CCCCC3)sc2c1 | 4 µg/mL (≈ 12 µM) | 4 µg/mL (≈ 12 µM) | 8 µg/mL (≈ 23.9 µM) | – | Active | –
NNC(=O)c1ccncc1 [ISONIAZID] | > 128 µg/mL | > 128 µg/mL | 0.25 µg/mL (≈ 1.82 µM) | – | – | –
CC(C)c1ccc2nc(SCC(=O)NC3CCCCC3)sc2c1 | 4 µg/mL (≈ 11.5 µM) | 4 µg/mL (≈ 11.5 µM) | 4 µg/mL (≈ 11.5 µM) | – | Active | –
CC(C)/N=c1\cc2n(-c3ccc(Cl)cc3)c3ccccc3nc-2cc1Nc1ccc(Cl)cc1 [CLOFAZIMINE] | – | – | – | – | – | inactive
O=C(CSc1nc2ccccc2c(=O)[nH]1)NC1CCCCC1 | 0.125 µg/mL (≈ 0.394 µM) | 0.125 µg/mL (≈ 0.394 µM) | 0.25 µg/mL (≈ 0.788 µM) | – | – | –
